Measured values as given in ChEMBL document CHEMBL2010670, “Discovery of a clinical stage multi-kinase inhibitor sodium (E)-2-{2-methoxy-5-[(2',4',6'-trimethoxystyrylsulfonyl)methyl]phenylamino}acetate (ON 01910.Na): synthesis, structure-activity relationship, and biological activity” (J Med Chem, 2011).

Key:
Type in all cases: functional, cell-based
DU-145 = assay: Cytotoxicity against human DU145 cells after 96 hrs by trypan blue exclusion assay; settings: Homo sapiens, DU-145, 96 h
Summary of the method: (§1)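 Cells grown in DMEM or RPMI with 10% FBS and penicillin-streptomycin, seeded at 1.0 × 10⁵ cells/mL/well in 6-well dishes. Compound added at a range of concentrations 24 h after seeding. Viable cells counted by trypan blue exclusion from duplicate wells after 96 h of exposure; dose-response end point.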

K562 = assay: Cytotoxicity against human K562 cells after 96 hrs by trypan blue exclusion assay; settings: Homo sapiens, K562, 96 h; summary of the method: as §1
[1] = Cytotoxicity against human MES-SA cells assessed as cell viability after 96 hrs by trypan blue exclusion; summary of the method: as §1
[2] = Cytotoxicity against multidrug-resistant human MES-SA/Dx5 cells assessed as cell viability after 96 hrs by trypan blue exclusion; settings: MES-SA/Dx5, 96 h
Summary of the method: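 Cells grown in DMEM or RPMI with 10% FBS and 1 unit/mL penicillin-streptomycin, seeded at 1.0 × 10⁵ cells/mL/well in 6-well dishes; compound added 24 h later at various concentrations. After 96 h of treatment, viable cells counted by trypan blue exclusion in duplicate wells; dose-response end point.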

Compound	IC50 (DU-145)	IC50 (K562)	IC50 [1]	IC50 [2]
COc1ccc(CS(=O)(=O)/C=C/c2c(OC)cc(OC)cc2OC)c(N)c1	25 nM	25 nM	–	–
COc1cc(OC)c(/C=C/S(=O)(=O)Cc2ccc(Br)c([N+](=O)[O-])c2)c(OC)c1	25000 nM	25000 nM	–	–
COC(=O)CNc1cc(CS(=O)(=O)/C=C/c2c(OC)cc(OC)cc2OC)ccc1OC	100 nM	100 nM	–	–
CC(=O)O[C@H]1C(=O)[C@@]2(C)[C@H]([C@H](OC(=O)c3ccccc3)[C@]3(O)C[C@H](OC(=O)[C@H](O)[C@@H](NC(=O)c4ccccc4)c4ccccc4)C(C)=C1C3(C)C)[C@]1(OC(C)=O)CO[C@@H]1C[C@@H]2O [PACLITAXEL]	–	–	4 nM	750 nM
COc1ccc(CS(=O)(=O)/C=C/c2c(F)cc(F)cc2F)cc1N	2000 nM	800 nM	–	–
COc1cc(OC)c(/C=C/S(=O)(=O)Cc2ccc(OC)c(NC(C)(C)C(=O)O)c2)c(OC)c1	150 nM	7.5 nM	–	–
COc1cc(OC)c(/C=C/S(=O)(=O)Cc2ccc(OC)c(NC(C(=O)O)c3ccc(Br)cc3)c2)c(OC)c1 (centres undefined)	300 nM	200 nM	–	–
COc1ccc(C(Nc2cc(CS(=O)(=O)/C=C/c3c(OC)cc(OC)cc3OC)ccc2OC)C(=O)O)cc1 (centres undefined)	100 nM	15 nM	–	–
COC(=O)C(Nc1cc(CS(=O)(=O)/C=C/c2c(OC)cc(OC)cc2OC)ccc1OC)c1ccc(Br)cc1 (centres undefined)	300 nM	200 nM	–	–
COc1ccc(N)cc1CS(=O)(=O)/C=C/c1c(OC)cccc1OC	25000 nM	25000 nM	–	–
COc1cc(OC)c(/C=C/[S+]([O-])Cc2ccc(OC)c(N)c2)c(OC)c1 (centres undefined)	40 nM	20 nM	–	–
COc1cc(OC)c(/C=C/S(=O)(=O)Cc2ccc(OC)c(N[C@@H](C)C(=O)O)c2)c(OC)c1	25 nM	15 nM	–	–
COc1cc(OC)c(/C=C/S(=O)(=O)Cc2ccc(F)c(N)c2)c(OC)c1	2500 nM	2500 nM	–	–
COc1cc(OC)c(/C=C/SCc2ccc(OC)c([N+](=O)[O-])c2)c(OC)c1	5000 nM	5000 nM	–	–
COc1ccc(CS(=O)(=O)/C=C/c2cc(OC)c(OC)c(OC)c2)cc1NCC(=O)O	5000 nM	3000 nM	–	–
COc1ccc(/C=C/S(=O)(=O)Cc2ccc(OC)c(N)c2)c(OC)c1	500 nM	500 nM	–	–
COc1cc(OC)c(/C=C/S(=O)(=O)Cc2ccc(OC)c(NC(C(=O)O)C(F)(F)F)c2)c(OC)c1 (centres undefined)	20 nM	75 nM	–	–
COc1ccc(CS(=O)(=O)/C=C/c2c(OC)cccc2OC)c(N)c1	750 nM	750 nM	–	–
COc1cc(OC)c(/C=C/S(=O)(=O)Cc2ccc(Br)c(N)c2)c(OC)c1	750 nM	750 nM	–	–

Compound	IC50 (DU-145)	IC50 (K562)	IC50 [1]	IC50 [2]
COc1cc(OC)c(/C=C/S(=O)(=O)Cc2ccc(OC)c(NCC(=O)O)c2)c(OC)c1 [RIGOSERTIB]	75 nM	7.5 nM	–	–
COC(=O)CNc1cc(CS(=O)(=O)/C=C/c2cc(OC)c(OC)c(OC)c2)ccc1OC	75000 nM	30000 nM	–	–
COC(=O)CCNc1cc(CS(=O)(=O)/C=C/c2c(OC)cc(OC)cc2OC)ccc1OC	1500 nM	1000 nM	–	–
COc1cc(OC)c(/C=C/SCc2ccc(OC)c(N)c2)c(OC)c1	50 nM	30 nM	–	–
COc1ccccc1/C=C/S(=O)(=O)Cc1ccc(OC)c([N+](=O)[O-])c1	20000 nM	20000 nM	–	–
COc1cc(OC)c(/C=C/S(=O)(=O)Cc2ccc(OC)c(NC(C(=O)O)c3ccc(Cl)cc3)c2)c(OC)c1 (centres undefined)	400 nM	250 nM	–	–
COc1cc(OC)c(/C=C/S(=O)(=O)Cc2ccc(OC)c([N+](=O)[O-])c2)c(OC)c1	2500 nM	2500 nM	–	–
COC(=O)C(Nc1cc(CS(=O)(=O)/C=C/c2c(OC)cc(OC)cc2OC)ccc1OC)c1ccccc1 (centres undefined)	75 nM	30 nM	–	–
COC(=O)C(Nc1cc(CS(=O)(=O)/C=C/c2c(OC)cc(OC)cc2OC)ccc1OC)c1ccc(F)cc1 (centres undefined)	300 nM	800 nM	–	–
COc1cc(OC)c(/C=C/S(=O)(=O)Cc2ccc(F)c([N+](=O)[O-])c2)c(OC)c1	25000 nM	25000 nM	–	–
COC(=O)C(Nc1cc(CS(=O)(=O)/C=C/c2c(OC)cc(OC)cc2OC)ccc1OC)c1ccc(Cl)cc1 (centres undefined)	400 nM	200 nM	–	–
COC(=O)C(Nc1cc(CS(=O)(=O)/C=C/c2c(OC)cc(OC)cc2OC)ccc1OC)c1ccc(OC)cc1 (centres undefined)	250 nM	150 nM	–	–
COc1ccc(CS(=O)(=O)/C=C/c2c(OC)cc(O)cc2OC)cc1[N+](=O)[O-]	5000 nM	5000 nM	–	–
COc1ccc(CS(=O)(=O)/C=C/c2cc(F)c(F)cc2F)cc1N	5000 nM	15000 nM	–	–
COC(=O)C(C)(C)Nc1cc(CS(=O)(=O)/C=C/c2c(OC)cc(OC)cc2OC)ccc1OC	2500 nM	800 nM	–	–
COc1cc(OC)c(/C=C/S(=O)(=O)Cc2ccc(OC)c(NC(C(=O)O)c3ccccc3)c2)c(OC)c1 (centres undefined)	20 nM	15 nM	–	–
COc1ccc(CS(=O)(=O)/C=C/c2c(OC)cccc2OC)c([N+](=O)[O-])c1	50000 nM	50000 nM	–	–
COc1cc(OC)c(/C=C/S(=O)(=O)Cc2ccc(Cl)c(N)c2)c(OC)c1	10 nM	10 nM	–	–
COc1cc(OC)c(/C=C/S(=O)(=O)Cc2ccc(OC)c(NC(F)(F)C(=O)O)c2)c(OC)c1	150 nM	150 nM	–	–

Compound	IC50 (DU-145)	IC50 (K562)	IC50 [1]	IC50 [2]
COc1cc(OC)c(/C=C/S(=O)(=O)Cc2ccc(Cl)cc2N)c(OC)c1	2500 nM	2500 nM	–	–
COc1ccc(CS(=O)(=O)/C=C/c2cc(OC)c(OC)c(OC)c2)cc1N	3000 nM	250 nM	–	–
COc1ccc(CS(=O)(=O)/C=C/c2c(OC)cc(O)cc2OC)cc1N	200 nM	300 nM	–	–
COc1ccc(CS(=O)(=O)/C=C/c2c(OC)cc(OCCCC(=O)O)cc2OC)cc1N	25000 nM	20000 nM	–	–
COc1cc(OC)c(/C=C/S(=O)(=O)Cc2ccc(OC)c(NC(C(=O)O)c3ccc(F)cc3)c2)c(OC)c1 (centres undefined)	150 nM	80 nM	–	–
COc1cc(OC)c(/C=C/S(=O)(=O)Cc2ccc(OC)c(NCCC(=O)O)c2)c(OC)c1	5000 nM	5000 nM	–	–
COc1ccc(CS(=O)(=O)/C=C/c2cc(OC)c(OC)cc2OC)cc1N	250 nM	250 nM	–	–
COc1cc(OC)c(/C=C/[S+]([O-])Cc2ccc(OC)c([N+](=O)[O-])c2)c(OC)c1 (centres undefined)	15000 nM	15000 nM	–	–
COc1ccc(/C=C/S(=O)(=O)Cc2ccc(OC)c(N)c2)cc1	2500 nM	2500 nM	–	–
COC(=O)C(F)(F)Nc1cc(CS(=O)(=O)/C=C/c2c(OC)cc(OC)cc2OC)ccc1OC	250 nM	250 nM	–	–
COc1ccc(/C=C/S(=O)(=O)Cc2ccc(OC)c([N+](=O)[O-])c2)cc1	25000 nM	25000 nM	–	–
COc1cc(OC)c(/C=C/S(=O)(=O)Cc2cc(N)ccc2OC)c(OC)c1	7500 nM	7500 nM	–	–
COc1cc(OC)c(/C=C/S(=O)(=O)Cc2ccc(OC)cc2[N+](=O)[O-])c(OC)c1	20000 nM	20000 nM	–	–
COC(=O)C(Nc1cc(CS(=O)(=O)/C=C/c2c(OC)cc(OC)cc2OC)ccc1OC)C(F)(F)F (centres undefined)	250 nM	250 nM	–	–
COC(=O)[C@H](C)Nc1cc(CS(=O)(=O)/C=C/c2c(OC)cc(OC)cc2OC)ccc1OC	750 nM	200 nM	–	–
COc1ccc(CS(=O)(=O)/C=C/c2c(OC)cccc2OC)cc1N	50 nM	50 nM	–	–
COc1ccc(CS(=O)(=O)/C=C/c2c(OC)cccc2OC)cc1[N+](=O)[O-]	20000 nM	20000 nM	–	–
COc1ccc(CS(=O)(=O)/C=C/c2ccccc2OC)cc1N	7500 nM	7500 nM	–	–
COc1ccc(OC)c(/C=C/S(=O)(=O)Cc2ccc(OC)c(N)c2)c1	750 nM	750 nM	–	–
